Test results as given in ChEMBL document CHEMBL2424606, “Selective cytotoxicity, inhibition of cell cycle progression, and induction of apoptosis in human breast cancer cells by sesquiterpenoids from Inula lineariifolia Turcz” (Eur J Med Chem, 2013).
Active and inactive are the calls of the source. The rule behind the calls is not given here.

Columns and labels:
[1] = tested on: MCF7; assay: Cell cycle arrest in human MCF7 cells assessed as accumulation at G2/M phase after 24 hrs by propidium iodide staining-based flow cytometric analysis; assay type: functional
Summary of the method: (§1)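 Cells (2–3×10⁵) exposed to test compound at 0, 1 or 2.5 μM for 24 h. Trypsinized, PBS-washed, fixed in 95% ethanol at 4 °C overnight, RNAse-treated, propidium iodide-stained. DNA content measured by flow cytometry for phase distribution.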

[2] = tested on: MCF7; assay: Cell cycle arrest in human MCF7 cells assessed as accumulation at G2/M phase at 2.5 uM after 24 hrs by propidium iodide staining-based flow cytometric analysis; assay type: functional; summary of the method: as §1
[3] = tested on: MDA-MB-231; assay: Induction of apoptosis in human MDA-MB-231 cells assessed as apoptotic index at 5 uM after 48 hrs by annexin V-FITC/propidium iodide staining-based flow cytometric analysis relative to control; assay type: functional
Summary of the method: (§2)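 Treatment of 2–3×10⁵ cells with compound at 0, 1 or 5 μM for 48 h. Media plus cells collected, washed in serum-free medium, resuspended in Annexin V binding buffer. Stained with annexin V-FITC and propidium iodide 15 min in the dark at room temperature, then flow cytometry. Early (annexin only) and late (annexin+PI) apoptotic cells counted. Apoptotic index vs untreated cells. Means ± S.D., Student's t-test vs DMSO control.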

[4] = tested on: MCF-10A; assay: Cytotoxicity against human MCF10A cells assessed as growth inhibition after 72 hrs by MTT assay; assay type: cell-based
Summary of the method: (§3)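 3×10³ cells/well exposed 72 h to compound at 0, 1, 5, 10, 25, 50 μM, DMSO as vehicle control. MTT (5 mg/mL solution) added for 2–4 h at 37°C. Formazan dissolved in DMSO, absorbance read at 570 nm. Viability is mean OD relative to DMSO wells. IC50 from three separate experiments.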

[5] = tested on: MDA-MB-231; assay: Cell cycle arrest in human MDA-MB-231 cells assessed as accumulation at G2/M phase at 2.5 uM after 24 hrs by propidium iodide staining-based flow cytometric analysis; assay type: functional; summary of the method: as §1
[6] = tested on: MDA-MB-231; assay: Cell cycle arrest in human MDA-MB-231 cells assessed as accumulation at S phase at 2.5 uM after 24 hrs by propidium iodide staining-based flow cytometric analysis; assay type: functional; summary of the method: as §1
[7] = tested on: MCF7; assay: Cytotoxicity against human MCF7 cells assessed as growth inhibition after 72 hrs by MTT assay; assay type: functional, cell-based; conditions: MCF7, 72 h; summary of the method: as §3
[8] = tested on: MDA-MB-231; assay: Cell cycle arrest in human MDA-MB-231 cells assessed as accumulation at G2/M phase after 24 hrs by propidium iodide staining-based flow cytometric analysis; assay type: functional; summary of the method: as §1
[9] = tested on: MDA-MB-231; assay: Cytotoxicity against human MDA-MB-231 cells assessed as growth inhibition after 72 hrs by MTT assay; assay type: functional, cell-based; conditions: MDA-MB-231, 72 h; summary of the method: as §3
[10] = tested on: MCF7; assay: Induction of apoptosis in human MCF7 cells assessed as apoptotic index at 5 uM after 48 hrs by annexin V-FITC/propidium iodide staining-based flow cytometric analysis relative to control; assay type: functional; summary of the method: as §2
[11] = tested on: MCF7; assay: Induction of apoptosis in human MCF7 cells after 48 hrs by annexin V-FITC/propidium iodide staining-based flow cytometric analysis; assay type: functional, cell-based; summary of the method: as §2
[12] = tested on: MDA-MB-231; assay: Induction of apoptosis in human MDA-MB-231 cells after 48 hrs by annexin V-FITC/propidium iodide staining-based flow cytometric analysis; assay type: functional, cell-based; summary of the method: as §2
[13] = tested on: MDA-MB-231; assay: Cell cycle arrest in human MDA-MB-231 cells assessed as accumulation at S phase after 24 hrs by propidium iodide staining-based flow cytometric analysis; assay type: functional; summary of the method: as §1

| Compound | IC50 [4] | IC50 [7] | IC50 [9] | further results |
| --- | --- | --- | --- | --- |
| C=C1C(=O)O[C@H]2C[C@H](C)[C@@]34C[C@@]5(C(=O)O[C@H]6C[C@@H](C)[C@@H]7[C@@H](OC(C)=O)C[C@H](O)[C@@]7(C)C[C@@H]65)[C@@H](C(C)=C3C[C@H]12)[C@@H]4O | 27.9 µM | 1.6 µM | 2.8 µM | Activity [1]: Dose-dependent effect; Activity [2]: Active; fold change (FC) [3]: 14.2; Activity [5]: Active; Activity [6]: Active; Activity [8]: Dose-dependent effect; fold change (FC) [10]: 7.6; Activity [11]: Dose-dependent effect; Activity [12]: Dose-dependent effect; Activity [13]: Dose-dependent effect |
| C=C1C(=O)O[C@H]2C[C@H](C)[C@@]34C[C@@]5(C(=O)O[C@H]6C=C(C)[C@H]7[C@@H](OC(C)=O)C[C@@](C)(O)[C@@H]7C[C@@H]65)[C@@H](C(C)=C3C[C@H]12)[C@@H]4OC(C)=O | > 50 µM | 3.4 µM | 10.7 µM |  |
| CC(=O)O[C@H]1C(=O)[C@@]2(C)[C@H]([C@H](OC(=O)c3ccccc3)[C@]3(O)C[C@H](OC(=O)[C@H](O)[C@@H](NC(=O)c4ccccc4)c4ccccc4)C(C)=C1C3(C)C)[C@]1(OC(C)=O)CO[C@@H]1C[C@@H]2O [PACLITAXEL] | 0.427 µM | 0.0752 µM | 0.087 µM |  |
| C=C1C(=O)O[C@H]2C=C(C)[C@@H]3[C@@H]([C@@H](O)[C@H]12)[C@](C)(O)C[C@@H]3OC(C)=O | > 50 µM | 6.2 µM | 11.4 µM |  |
| C=C1C(=O)O[C@@H]2CC(C)=C3[C@@H](C[C@H]12)[C@](C)(O)C[C@@H]3O | > 50 µM | > 50 µM | > 50 µM |  |
| C=C1C(=O)O[C@H]2C[C@@H](C)[C@@H]3C=CC(=O)[C@@]3(C)[C@@H](OC(C)=O)[C@H]12 [BIGELOVIN] | 26 µM | 2.1 µM | 2.3 µM |  |
| C=C1C(=O)O[C@@H]2CC(C)=C3[C@@H](OC(C)=O)C[C@@](C)(O)[C@@H]3[C@@H](O)[C@H]12 | > 50 µM | > 50 µM | > 50 µM |  |
| C=C1C(=O)O[C@H]2C[C@H](C)[C@@]34C[C@@]5(C(=O)O[C@H]6C=C(C)[C@H]7[C@@H](OC(C)=O)C[C@@](C)(O)[C@@H]7C[C@@H]65)[C@@H](C(C)=C3C[C@H]12)[C@@H]4O | > 50 µM | 7.8 µM | 16.5 µM |  |
| CC(=O)O[C@H]1C=C(CCO)[C@@H](C)C[C@H]2OC(=O)[C@@H](C)[C@@H]12 | > 50 µM | > 50 µM | > 50 µM |  |
| C=C1C(=O)O[C@H]2C[C@H](C)[C@@]34C[C@@]5(C(=O)O[C@H]6/C=C(\C)CC/C=C(\CO)C[C@H](O)[C@@H]65)[C@@H](C(C)=C3C[C@H]12)[C@@H]4OC(C)=O | 26.4 µM | 3.7 µM | 5.7 µM |  |
| C=C1C(=O)O[C@@H]2/C=C(\C)CC/C=C(\CO)C[C@@H](O)[C@@H]12 [DEACETYLOVATIFOLIN] | 45.7 µM | 6.9 µM | 13.8 µM |  |
| C=C1C[C@@H]2OC(=O)C(=C)[C@H]2C[C@@H]2[C@@H]1[C@@H](O)C[C@@]2(C)O | > 50 µM | 13.7 µM | 21.1 µM |  |
| C=C1C(=O)O[C@@H]2CC(C)=C3[C@@H](OC(C)=O)C[C@@](C)(O)[C@@H]3C[C@H]12 [INUCHINENOLIDE B] | > 50 µM | 15.5 µM | 25.8 µM |  |
| C[C@@H]1C2=C[C@H]3[C@@H](C[C@@]2(C)CC[C@@H]1O)OC(=O)[C@@H]3C | > 50 µM | > 50 µM | > 50 µM |  |
| C=C1C(=O)O[C@H]2C[C@H](C)[C@H]3[C@@H](O)C[C@@](C)(O)[C@@]34O[C@H]4[C@H]12 | > 50 µM | > 50 µM | > 50 µM |  |
| C=C1C(=O)O[C@@H]2C[C@H](C)[C@@H]3[C@@H](OC(C)=O)C[C@H](O)[C@@]3(C)C[C@H]12 | > 50 µM | 6.7 µM | 12.9 µM |  |
